Assay results from ChEMBL document CHEMBL1131626 (J Med Chem, 1998).

Columns and labels:
[1] = molecular target: T1, Progesterone receptor (Mus musculus) (UniProt Q00175); assay: Effect on pregnancy in mice as number pregnant/mated at 3 mg/mouse dose with simultaneous 0.5 mg RU-486 dose; out of 9; type: functional
T1 sequence (whole entry): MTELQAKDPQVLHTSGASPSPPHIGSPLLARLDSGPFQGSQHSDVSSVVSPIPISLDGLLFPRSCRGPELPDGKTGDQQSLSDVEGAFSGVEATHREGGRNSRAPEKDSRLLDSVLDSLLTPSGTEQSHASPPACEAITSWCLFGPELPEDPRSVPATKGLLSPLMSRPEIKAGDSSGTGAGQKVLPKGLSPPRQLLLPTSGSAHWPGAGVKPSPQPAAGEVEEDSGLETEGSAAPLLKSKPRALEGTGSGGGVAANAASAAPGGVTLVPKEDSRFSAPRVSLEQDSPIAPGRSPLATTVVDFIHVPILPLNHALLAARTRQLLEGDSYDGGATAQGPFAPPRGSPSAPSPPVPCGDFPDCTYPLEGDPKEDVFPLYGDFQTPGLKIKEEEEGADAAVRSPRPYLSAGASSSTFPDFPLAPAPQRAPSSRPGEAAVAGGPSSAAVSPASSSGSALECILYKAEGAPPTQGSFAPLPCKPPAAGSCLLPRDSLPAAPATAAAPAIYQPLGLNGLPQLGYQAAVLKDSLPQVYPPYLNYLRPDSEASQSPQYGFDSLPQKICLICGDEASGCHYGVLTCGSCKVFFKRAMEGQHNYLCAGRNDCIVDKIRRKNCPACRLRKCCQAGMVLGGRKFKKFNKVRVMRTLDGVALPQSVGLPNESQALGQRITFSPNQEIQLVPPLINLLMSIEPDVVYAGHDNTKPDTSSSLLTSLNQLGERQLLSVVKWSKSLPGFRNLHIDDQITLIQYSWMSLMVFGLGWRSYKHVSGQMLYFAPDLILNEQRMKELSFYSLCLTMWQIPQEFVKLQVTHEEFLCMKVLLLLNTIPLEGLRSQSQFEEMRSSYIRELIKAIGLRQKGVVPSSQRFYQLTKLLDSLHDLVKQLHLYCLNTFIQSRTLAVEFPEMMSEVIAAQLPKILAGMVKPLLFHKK
Outline: (§1)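 Mature virgin ICR mice, 10-12 weeks old, mated overnight; vaginal plug marks day 1. Oral RU486 0.5 mg (~15 mg/kg), alone or with test compound (mg/mouse), on days 2-4. Compounds in ethanol diluted with corn oil, 0.1 mL. Oil controls. Necropsy on day 8 to count corpora lutea and implantation sites and to score pregnancy. Student t-test.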

[2] = molecular target: T1, Progesterone receptor (Mus musculus); assay: Effect on pregnancy in mice as implantation at 1 mg/mouse dose with simultaneous 0.5 mg RU-486 dose; type: functional; outline: as §1
[3] = molecular target: T1, Progesterone receptor (Mus musculus); assay: Effect on pregnancy in mice as number pregnant/mated at 1 mg/mouse dose with simultaneous 0.5 mg RU-486 dose; out of 11; type: functional; outline: as §1
[4] = molecular target: T1, Progesterone receptor (Mus musculus); assay: Effect on pregnancy in mice as percent pregnant at 1 mg/mouse dose with simultaneous 0.5 mg RU-486 dose; type: functional; outline: as §1
[5] = molecular target: T1, Progesterone receptor (Mus musculus); assay: Effect on pregnancy in mice as corpora lutea at 1 mg/mouse dose with simultaneous 0.5 mg RU-486 dose; type: functional, organism-based; outline: as §1
[6] = molecular target: T1, Progesterone receptor (Mus musculus); assay: Effect on pregnancy in mice as corpora lutea at 3 mg/mouse dose with simultaneous 0.5 mg RU-486 dose; type: functional, organism-based; outline: as §1
[7] = molecular target: T1, Progesterone receptor (Mus musculus); assay: Effect on pregnancy in mice as percent pregnant at 3 mg/mouse dose with simultaneous 0.5 mg RU-486 dose; type: functional; outline: as §1
[8] = molecular target: T1, Progesterone receptor (Mus musculus); assay: Effect on pregnancy in mice as implantation at 3 mg/mouse dose with simultaneous 0.5 mg RU-486 dose; type: functional; outline: as §1
[9] = molecular target: T1, Progesterone receptor (Mus musculus); assay: Effect on pregnancy in mice as number pregnant/mated at 0.5 mg/mouse dose with simultaneous 0.5 mg RU-486 dose; out of 16; type: functional; outline: as §1
[10] = molecular target: T1, Progesterone receptor (Mus musculus); assay: Effect on pregnancy in mice as implantation at 0.5 mg/mouse dose with simultaneous 0.5 mg RU-486 dose; type: functional; outline: as §1
[11] = molecular target: T1, Progesterone receptor (Mus musculus); assay: Effect on pregnancy in mice as corpora lutea at 0.5 mg/mouse dose with simultaneous 0.5 mg RU-486 dose; type: functional, organism-based; outline: as §1
[12] = molecular target: T1, Progesterone receptor (Mus musculus); assay: Effect on pregnancy in mice as percent pregnant at 0.5 mg/mouse dose with simultaneous 0.5 mg RU-486 dose; type: functional; outline: as §1
[13] = molecular target: T1, Progesterone receptor (Mus musculus); assay: Effect on pregnancy in mice as corpora lutea at 30 mg/mouse dose with simultaneous 0.5 mg RU-486 dose; type: functional, organism-based; outline: as §1
[14] = molecular target: T1, Progesterone receptor (Mus musculus); assay: Effect on pregnancy in mice as implantation at 30 mg/mouse dose with simultaneous 0.5 mg RU-486 dose; type: functional; outline: as §1
[15] = molecular target: T1, Progesterone receptor (Mus musculus); assay: Effect on pregnancy in mice as number pregnant/mated at 1 mg/mouse dose with simultaneous 0.5 mg RU-486 dose; out of 10; type: functional; outline: as §1
[16] = molecular target: T1, Progesterone receptor (Mus musculus); assay: Effect on pregnancy in mice as percent pregnant at 10 mg/mouse dose with simultaneous 0.5 mg RU-486 dose; type: functional; outline: as §1
[17] = molecular target: T1, Progesterone receptor (Mus musculus); assay: Effect on pregnancy in mice as implantation at 10 mg/mouse dose with simultaneous 0.5 mg RU-486 dose; type: functional; outline: as §1
[18] = molecular target: T1, Progesterone receptor (Mus musculus); assay: Effect on pregnancy in mice as number pregnant/mated at 10 mg/mouse dose with simultaneous 0.5 mg RU-486 dose; out of 10; type: functional; outline: as §1
[19] = molecular target: T1, Progesterone receptor (Mus musculus); assay: Effect on pregnancy in mice as percent pregnant at 30 mg/mouse dose with simultaneous 0.5 mg RU-486 dose; type: functional; outline: as §1
[20] = molecular target: T1, Progesterone receptor (Mus musculus); assay: Effect on pregnancy in mice as corpora lutea at 10 mg/mouse dose with simultaneous 0.5 mg RU-486 dose; type: functional, organism-based; outline: as §1
[21] = molecular target: T1, Progesterone receptor (Mus musculus); assay: Effect on pregnancy in mice as number pregnant/mated at 3 mg/mouse dose with simultaneous 0.5 mg RU-486 dose; out of 12; type: functional; outline: as §1
[22] = molecular target: T1, Progesterone receptor (Mus musculus); assay: Effect on pregnancy in mice as number pregnant/mated at 30 mg/mouse dose with simultaneous 0.5 mg RU-486 dose; out of 10; type: functional; outline: as §1

Question: How did the No. pregnant/mated [1] turn out when `CC#C[C@]1(O)CC[C@H]2[C@@H]3CCC4=CC(=O)CCC4=C3[C@@H](c3ccc(N(C)C)cc3)C[C@@]21C.CC1=CC(C)(C)Nc2ccc3c(c21)C(c1cccc(Cl)c1)Oc1ccc(F)cc1-3` was run?
Answer: 9

Question: What about the Implants [2] of the same compound?
Answer: 12

Question: What about the No. pregnant/mated [3] of the same compound?
Answer: 10

Question: And the Pregnant [4]?
Answer: 91%

Question: What about the Corpora lutea [5] of the same compound?
Answer: 14.1

Question: What about the Corpora lutea [6] of the same compound?
Answer: 14.1

Question: What about the Pregnant [7] of the same compound?
Answer: 100%

Question: What about the Implants [8] of the same compound?
Answer: 13.7

Question: Which results are given for `CC#C[C@]1(O)CC[C@H]2[C@@H]3CCC4=CC(=O)CCC4=C3[C@@H](c3ccc(N(C)C)cc3)C[C@@]21C`?
Answer: No. pregnant/mated [9]: 3; Implants [10]: 3.3; Corpora lutea [11]: 13.4; Pregnant [12]: 18.8%

Question: For `CC#C[C@]1(O)CC[C@H]2[C@@H]3CCC4=CC(=O)CCC4=C3[C@@H](c3ccc(N(C)C)cc3)C[C@@]21C.CC(=O)O[C@]1(C(C)=O)CC[C@H]2[C@@H]3C[C@H](C)C4=CC(=O)CC[C@]4(C)[C@H]3CC[C@@]21C`, which Corpora lutea [13] is on record?
Answer: 10.7

Question: What about the Implants [14] of the same compound?
Answer: 6.7

Question: And the No. pregnant/mated [15]?
Answer: 1

Question: What about the Pregnant [16] of the same compound?
Answer: 10%

Question: What about the Implants [17] of the same compound?
Answer: 1.4

Question: And the No. pregnant/mated [18]?
Answer: 1

Question: What about the Implants [2] of the same compound?
Answer: 1.2

Question: And the Pregnant [4]?
Answer: 10%

Question: What about the Corpora lutea [5] of the same compound?
Answer: 11.7

Question: And the Corpora lutea [6]?
Answer: 13.6

Question: And the Pregnant [7]?
Answer: 16.7%

Question: And the Pregnant [19]?
Answer: 50%

Question: What about the Corpora lutea [20] of the same compound?
Answer: 12.3

Question: What about the No. pregnant/mated [21] of the same compound?
Answer: 2

Question: And the No. pregnant/mated [22]?
Answer: 5

Question: What about the Implants [8] of the same compound?
Answer: 2.6
